Experimental data taken from ChEMBL document CHEMBL3621107, “Ring fusion strategy for synthesis and lead optimization of sulfur-substituted anthra[1,2-c][1,2,5]thiadiazole-6,11-dione derivatives as promising scaffold of antitumor agents” (Eur J Med Chem, 2015).

Experiments:
Type in all cases: functional
[1] = Cytotoxicity against human melanoma cells assessed as growth inhibition after 48 hrs by SRB assay; conditions: Melanoma cell
Procedure, shortened: (§1)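 Values come from the NCI-60 five-dose panel (0.01–100 µM). The subpanel MID is the mean GI50 over the lines of that tumour subpanel. The selectivity ratio is the full-panel MID divided by the subpanel MID; 3–6 is rated moderate and >6 high.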

UACC-257 = assay: Cytotoxicity against human UACC257 cells after 48 hrs by SRB assay; conditions: UACC-257, 48 h
Procedure, shortened: (§2)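 NCI-60 five-dose study run by NCI DTP at 0.01, 0.1, 1, 10 and 100 µM. Percentage growth at each level was plotted against log10 concentration for each line, and GI50, TGI and LC50 were read from the dose-response curves.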

HOP-62 = assay: Cytotoxicity against human HOP62 cells after 48 hrs by SRB assay; conditions: HOP-62, 48 h
Procedure, shortened: (§3)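 NCI-60 human tumour cell panel screen, second stage, run by the NCI Developmental Therapeutics Program. Compounds were tested at five concentrations (0.01, 0.1, 1, 10 and 100 μM). Percentage growth was plotted against log10 concentration for each cell line. GI50, TGI and LC50 were taken from these dose-response curves.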

786-0 = assay: Cytotoxicity against human 786-0 cells after 48 hrs by SRB assay; conditions: 786-0, 48 h; procedure, shortened: as §3
OVCAR-5 = assay: Cytotoxicity against human OVCAR5 cells after 48 hrs by SRB assay; conditions: OVCAR-5, 48 h
Procedure, shortened: (§4)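 Second-stage NCI-60 panel run by the NCI Developmental Therapeutics Program, covering nine tumour subpanels. Five concentrations were tested: 0.01, 0.1, 1, 10 and 100 μM. Percentage growth at each level was plotted against log10 drug concentration. GI50, TGI and LC50 were read from these dose-response curves. Subpanel MID values were divided into the full-panel MID to give selectivity ratios.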

NCI-H522 = assay: Cytotoxicity against human NCI-H522 cells after 48 hrs by SRB assay; conditions: NCI-H522, 48 h; procedure, shortened: as §4
[2] = Cytotoxicity against human renal cancer cells assessed as growth inhibition after 48 hrs by SRB assay; conditions: Cancer cell lines; procedure, shortened: as §1
SN12C = assay: Cytotoxicity against human SN12C cells after 48 hrs by SRB assay; procedure, shortened: as §4
NCI/ADR-RES = assay: Cytotoxicity against human NCI/ADR-RES cells after 48 hrs by SRB assay; procedure, shortened: as §4
Malme-3M = assay: Cytotoxicity against human MALME-3M cells after 48 hrs by SRB assay; procedure, shortened: as §3
U-251 = assay: Cytotoxicity against human U251 cells after 48 hrs by SRB assay; conditions: U-251, 48 h; procedure, shortened: as §2
[3] = Cytotoxicity against human breast cancer cells assessed as growth inhibition after 48 hrs by SRB assay; conditions: Cancer cell lines; procedure, shortened: as §1
[4] = Cytotoxicity against human EKVX cells after 48 hrs by SRB assay; procedure, shortened: as §3
SF-539 = assay: Cytotoxicity against human SF539 cells after 48 hrs by SRB assay; conditions: SF-539, 48 h; procedure, shortened: as §4
SNB-75 = assay: Cytotoxicity against human SNB75 cells after 48 hrs by SRB assay; conditions: SNB-75, 48 h; procedure, shortened: as §2
[5] = Cytotoxicity against human leukemia cells assessed as growth inhibition after 48 hrs by SRB assay; conditions: Leukemia cell; procedure, shortened: as §1
A549 = assay: Cytotoxicity against human A549 cells after 48 hrs by SRB assay; conditions: A549, 48 h; procedure, shortened: as §3
SW-620 = assay: Cytotoxicity against human SW620 cells after 48 hrs by SRB assay; conditions: SW-620, 48 h; procedure, shortened: as §2
SF-295 = assay: Cytotoxicity against human SF295 cells after 48 hrs by SRB assay; conditions: SF-295, 48 h; procedure, shortened: as §4
HCC 2998 = assay: Cytotoxicity against human HCC2998 cells after 48 hrs by SRB assay; conditions: HCC 2998, 48 h; procedure, shortened: as §3
HT-29 = assay: Cytotoxicity against human HT-29 cells after 48 hrs by SRB assay; conditions: HT-29, 48 h; procedure, shortened: as §3
OVCAR-4 = assay: Cytotoxicity against human OVCAR4 cells after 48 hrs by SRB assay; conditions: OVCAR-4, 48 h; procedure, shortened: as §4
KM12 = assay: Cytotoxicity against human KM12 cells after 48 hrs by SRB assay; conditions: KM12, 48 h; procedure, shortened: as §3
SR = assay: Cytotoxicity against human SR cells after 48 hrs by SRB assay; procedure, shortened: as §2
DU-145 = assay: Cytotoxicity against human DU145 cells after 48 hrs by SRB assay; conditions: DU-145, 48 h; procedure, shortened: as §3
OVCAR-3 = assay: Cytotoxicity against human OVCAR3 cells after 48 hrs by SRB assay; conditions: OVCAR-3, 48 h; procedure, shortened: as §4
UO-31 = assay: Cytotoxicity against human UO31 cells after 48 hrs by SRB assay; conditions: UO-31, 48 h; procedure, shortened: as §2
NCI-H226 = assay: Cytotoxicity against human NCI-H226 cells after 48 hrs by SRB assay; conditions: NCI-H226, 48 h; procedure, shortened: as §4
UACC-62 = assay: Cytotoxicity against human UACC62 cells after 48 hrs by SRB assay; conditions: UACC-62, 48 h; procedure, shortened: as §2
MOLT-4 = assay: Cytotoxicity against human MOLT4 cells after 48 hrs by SRB assay; conditions: MOLT-4, 48 h; procedure, shortened: as §4
T47D = assay: Cytotoxicity against human T47D cells after 48 hrs by SRB assay; procedure, shortened: as §2
[6] = read-out: LC50 (the source's name)

Work on O=C1c2ccccc2C(=O)c2c1cc(Sc1cccc(Cl)c1)c1nsnc21 yielded a GI50 [1] of 1.56 µM, a GI50 (UACC-257) of 1.52 µM and an LC50 (UACC-257) of 6.54 µM. The TGI (UACC-257) was 3.15 µM, the GI50 (HOP-62) was 1.85 µM and the LC50 (HOP-62) was 8.81 µM. The TGI (HOP-62) was 4.04 µM, the GI50 (786-0) was 2.91 µM and the LC50 (concentration killing 50% of cells) (786-0) was 31.1 µM. For the same compound, the TGI (786-0) was 8.97 µM, the GI50 (OVCAR-5) was 2.74 µM and the LC50 (OVCAR-5) was 68.2 µM. For the same compound, the TGI (OVCAR-5) was 6.08 µM, the GI50 (NCI-H522) was 1.84 µM and the LC50 (concentration giving 50% net cell kill) (NCI-H522) was 9.91 µM. The TGI (NCI-H522) was 4.26 µM, the GI50 [2] was 3.81 µM and the GI50 (SN12C) was 1.05 µM. For the same compound, the TGI (SN12C) was 2.58 µM, the CC50 (SN12C; [6]) was 6.35 µM and the GI50 (NCI/ADR-RES) was 0.5 µM. The LC50 (concentration killing 50% of cells) (NCI/ADR-RES) was over 100 µM, the TGI (NCI/ADR-RES) was 4.59 µM and the GI50 (Malme-3M) was 1.98 µM. It also gave an LC50 (Malme-3M) of 6.85 µM, a TGI (Malme-3M) of 3.68 µM and a GI50 (U-251) of 1.7 µM. The LC50 (U-251) was 9.39 µM, the TGI (U-251) was 4 µM and the GI50 [3] was 1.52 µM. It also gave a GI50 [4] of 16 µM, an LC50 [4] of 55 µM and a TGI [4] of 29.7 µM. For the same compound, the GI50 (SF-539) was 2.19 µM, the LC50 (SF-539) was 7.55 µM and the TGI (SF-539) was 4.07 µM. The GI50 (SNB-75) was 1.99 µM, the LC50 (concentration killing 50% of cells) (SNB-75) was 23.7 µM and the TGI (SNB-75) was 6.23 µM. The GI50 [5] was 1.59 µM, the GI50 (A549) was 6.66 µM and the LC50 (concentration killing 50% of cells) (A549) was 73.6 µM. It also gave a TGI (A549) of 24.4 µM, a GI50 (SW-620) of 2.29 µM and an LC50 (50% lethal concentration) (SW-620) of 28.3 µM. For the same compound, the TGI (SW-620) was 5.21 µM, the GI50 (SF-295) was 7.84 µM and the LC50 (SF-295) was 57.9 µM. For the same compound, the TGI (SF-295) was 22.9 µM, the GI50 (HCC 2998) was 16.2 µM and the LC50 (HCC 2998) was 62.1 µM. The TGI (HCC 2998) was 31.7 µM, the GI50 (HT-29) was 20.1 µM and the LC50 (HT-29) was 100 µM. It also gave a TGI (HT-29) of 66.7 µM, a GI50 (OVCAR-4) of 0.31 µM and an LC50 (OVCAR-4) of 6.71 µM. The TGI (OVCAR-4) was 0.94 µM, the GI50 (KM12) was 12 µM and the LC50 (concentration killing 50% of cells) (KM12) was 65.7 µM. The TGI (KM12) was 28 µM, the GI50 (SR) was 2 µM and the LC50 (SR) was over 100 µM. It also gave a TGI (SR) of 8.09 µM, a GI50 (DU-145) of 2.27 µM and an LC50 (DU-145) of 14.3 µM. For the same compound, the TGI (DU-145) was 5.09 µM, the GI50 (OVCAR-3) was 0.45 µM and the TGI (OVCAR-3) was 1.74 µM. It also gave a CC50 (OVCAR-3; [6]) of 6.5 µM, a GI50 (UO-31) of 1.78 µM and an LC50 (UO-31) of 9.73 µM. The TGI (UO-31) was 4.16 µM, the GI50 (NCI-H226) was 2.39 µM and the LC50 (concentration killing 50% of starting cells) (NCI-H226) was 57.5 µM. For the same compound, the TGI (NCI-H226) was 6.06 µM, the GI50 (UACC-62) was 1.6 µM and the LC50 (UACC-62) was 6.54 µM. For the same compound, the TGI (UACC-62) was 3.26 µM, the GI50 (MOLT-4) was 0.64 µM and the LC50 (MOLT-4) was over 100 µM. For the same compound, the TGI (MOLT-4) was 3.27 µM, the GI50 (T47D) was 1.29 µM and the LC50 (concentration killing 50% of cells) (T47D) was 8.72 µM. For the same compound, the TGI (T47D) was 3.35 µM.
